B1: tRNA (parent)
chain: GUUCCGUUGGCGUAAUGGUAACGCGUCUCCCUCCUAAGGAGAAGACUGCGGGUUCGAGUCCCGUACGGAACG

Here are results for 37 variants from the RNAGym collection of RNA variant scans (doi:10.1126/science.aae0568).

Variants at the floor of the assay were thinned out. Some results are limits rather than exact numbers.

In this data set the parent is B1. The experiment in a line: yeast fitness relative to wild type (ratio to wild type); higher = fitter; tRNA-Arg(CCU), competitive growth, 37 C, YPD. An outline of the steps:
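Changes in genotype frequencies gave Darwinian fitness relative to wild type. Frequencies were read by 100-nucleotide paired-end sequencing of gene amplicons before and after pooled Saccharomyces cerevisiae strains, carrying tRNA-Arg(CCU) gene variants at the native locus, were competed in YPD at 37°C for 24 hours in six replicates. A genotype was kept only with ≥ 100 starting reads, and estimates < 0.5 were set to 0.5.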
As for GUUCCGUUGGUGCAAUGGUAACGCGUCUUCCUCCUACGGAGAAGACUGCGGGUACGAGUCCUGUACGAAACG [C11U U13C C29U A37C U54A C62U G68A], the yeast fitness is at most 0.5.
With GUUUCGUUGGCGUAAUGGUAACGCGUCUCCCUCAUAAGGAGAUGACCGCGGGUUCGAGUCCGGUAAGGAACG [C4U C34A A43U U47C C62G C66A] the figure was at most 0.5; with GUUCCGUUGGGGUAAUGGUAACGCGUCUCCCUCCUCAGGAGAAGACUGAGGGUUCGAGUCCCGUACGGAACG [C11G A36C C49A], at most 0.5.
Turning to GUUCCGUUGGCGUAAUGGUAAUGCGUCUUCCUCCUAAGGAGAAGACUGCGGGUUCGAGUCCCGUACGGAACG [C22U C29U], the yeast fitness worked out at 0.821.
For GUUCCGUUGGCGUAAUGGUAACGCGUCUCGCUCCUAAGGAGAAAACUGCGGGUUCGAGUCCCAUACGGAACG [C30G G44A G63A], the yeast fitness was at most 0.5.
With GUUCCGUUGGCGUAAUGGUAACGCGUGUCCCUGCUAAGGAGAAGACUGCGGGUUCGCGUCCCGUACGGAACG [C27G C33G A57C] the figure was at most 0.5; with GUUCCGUUGGCGUAAUGGUAACGCGUCUCCGUCCUAGCGAGAGGACUGCGGGUUCGACUCCCGUACGGAACG [C31G A37G G38C A43G G58C], at most 0.5; with GUAACGUUGGCGUAAUGGUAACGCGUCUCCCUCCUAAGGAGAAGACUGCGGGUUCGAGUCCCGUACGGAACG [U3A C4A], 0.681.
With GUUCCGUUGGGGUAAUGGUAACGCGUCUGCCUCCCAAGGAGAAGUCUGCGGGUUCGAGUCCCGUACGGAACG [C11G C29G U35C A45U] the figure was at most 0.5.
On to GUUGCGUUGGCGUAAUGGUAACGCGUCUGCCUCCUAAGGAGAAGACUGCGGGUUCGAGUCCCGUAUGGAACG [C4G C29G C66U], for which the yeast fitness turned out to be 0.588.
For GUUCCGUUGGCGUAUUGGUAACGCGUCUCCCUCCUAAGGAGCCGACUGCGGGUUCGAGUCCCGUACGGAACG [A15U A42C A43C], the yeast fitness stood at 0.561.
As for GUUUCAUUGGCGUCAUGGUAACGCGUCUCCCUCCUAAGGAGAAGACUGCGGGUUCGAGUCCCGUUCGGAACG [C4U G6A A14C A65U], the figure is at most 0.5; as for GAUCCGUUGGCGUAAUGGUAACGCAUCUCCCUCCUAAGGAGAAGACUGCGGGUUCGAGUCCCGUACGGAUCG [U2A G25A A70U], 0.695.
For the variant GUUCCGUUGGCGUAAUGGUAACGCGGCUCUCGCCUAAGGAGAAGACUGCGGCUUCGAGUCCCGUACGGAACG [U26G C30U U32G G52C], the yeast fitness is at most 0.5.
With GUACCGUUAGCGUAAUGGUAACGCGUCUCCCUCCUAGGGAGAAGACUGCGGGUUCGAGUCCCGUACGCGACG [U3A G9A A37G G68C A69G], the yeast fitness is at most 0.5.
As for GUUCGGUUGGCGCAAUGGUACCGCGUCUCCCUCCUAAGGAGAAGACUGCGGGUUCGAGUCCCGUACGUAACG [C5G U13C A21C G68U], the figure is at most 0.5; as for GUUCCGUUGGCGUAAUGGUAACGCGUAUCCCUCCUAAGGAGAAGACUGCGGGUUCGAGUCGCGUACAGAACG [C27A C61G G67A], at most 0.5; as for GUUCAGUUGGCGUAAUGGUAGCGCGUCUCCCUCCUAAGGAGAAGACUGCGGGUUCGAGUCCCGUACGGAACG [C5A A21G], 0.942.
Consider GUUCCCUUGGCGUAAUGGUAGCGCGUCUCCCCCCUAAGGAGAAGACUACGGGUUCGAGUCCCGUACGGAACG [G6C A21G U32C G48A], for which the yeast fitness was determined as 0.716.
As for GUUCCGUUGGCGUAAUGGUAACGCGUCUCCCUCCUAAGGAGAAGACUGCGGGUUUGAGUCCCAUGCGGAACG [C55U G63A A65G], the figure is at most 0.5; as for GUUCCGUUGGCGGAAUGGUAUGGCGCCUCCCUCCAAAGGAGAAGACUGCGGGUUCGAGUCCCGUGCGGACCG [U13G A21U C22G U26C U35A A65G A70C], at most 0.5; as for GUUCCGUUGGCGUAAUGGUAACGCGUCUCCCUACUAAGGGGAAGACUGCGGGUUCGAGUCCCGUACGGAACG [C33A A40G], 0.683.
Consider GUUCCGUUGGCGUAAUGGUAACGCGUCACCCUUCUAAGGAGAAGACUGCGGGUUGGAGUCCCGUACGGAACG [U28A C33U C55G], for which the yeast fitness is at most 0.5.
As for GUUCGGUUGGGGUAAUGGUACCGCGUCUCCCUCCUAAGGAGAAGACUGCGGGUUCGAGUCCCGUACCGAACG [C5G C11G A21C G67C], the figure is at most 0.5.
Regarding GUUCCGUUGACGUAAUGGUAACGCGUCUCCCUCCUAAGGAGAAGACUGCGGGUUCGAGUCCCGUACGAAGCG [G10A G68A A70G], the yeast fitness came to 0.596.
As for GAUCCGUAGGCGUAAUGGUAACGCGUCUCCCUCCUAAGGAGAAGACUGCGGGUUCGAGUCCCGUACGGAACG [U2A U8A], the figure is 0.811; as for GUUCCGUUGGCGUAAUGGUAACACGUCUACUUCCUAAGGAGGCGACUGCGGGUGCGAGUCCCGUACGGAACG [G23A C29A C31U A42G A43C U54G], at most 0.5; as for GCUCCGUUGGCGUAAUGAUAACGCGUCUCCCUCCUCAGGAGAAGUCUGGGGGUUCGAGUCCCGUACGGAACG [U2C G18A A36C A45U C49G], at most 0.5.
As for GUUCCGUUGGCGUGAUGGUAACGCGUCCCCCUCCUAAGGAGAAGACUGCGGGUUCGAGUCCCGUACUGCACG [A14G U28C G67U A69C], the figure is at most 0.5; as for GUUCCGUUGGCGUAUUGGUAACGCGUCUCCCUCCUAAGGAGAAGACUGCGGGCUCGAGUCCCGUACGGAACG [A15U U53C], 0.71; as for GUUUCGUUGGCGUAAUGGUUACGCGUCUCCCUCCUAAGGAGAAGACUGCGGGUUCGAGUCGCGUACGGAACG [C4U A20U C61G], at most 0.5.
On to GUUCUGUUGGCGUAAUGGUAACGCGUCUCCCCCCUAAGGAGAAGACUGCGGGUUCGAGUCCCGUACGGAUCG [C5U U32C A70U], for which the yeast fitness was found to be 0.66.
With GUUCCGUUGGCGUAAUGGUAACGCGUCUCCCUCCUAAGGAGAAGACUGCGGGUACGAGUCCGGUACGGAACG [U54A C62G], the yeast fitness was determined as 0.637.
With GUUCUGUCGGCGUAAUGGUAACGCGACUCCCUCCUAAGGAGAAGACUGCGGGUUCGAGUCCCGUACGGAACG [C5U U8C U26A] the figure was 0.727.
With GUUCCGUUGGAGUAGUGGUAACGCGUCUCCCUCCUAAGGAGAAGACUGCGGGUUCGAGUCCCGUACGGAACG [C11A A15G] the figure was 0.711.
For the variant GUUCCGUUGGCGUAAUGGUAACGCGUCUCCCUCCUCAGGAGAAGCCUGUGGGUUGGAGUCCAGUACGAAACG [A36C A45C C49U C55G C62A G68A], the yeast fitness is at most 0.5.
As for GUUCCGUUGGCGUAAUGGUAGCGCGUCUCCUUCCUAAGGAGAAGACUGCGGGUUCGAGUCCCGUACGGAACG [A21G C31U], the yeast fitness is 0.872.
